The source of these data is paper PMC10922391 (Cell chemical biology, 2023).

Test [1] concerns S. sanguinis harboring toxicity reporter. The test is described as follows: Competence-coupled toxicity reporter growth assay. Type of test: cell-based. As to conditions: 5-FOA final 1 mg/mL in THY; OD600 at 12 h; WT S. sanguinis + RT; n = 3.
In test [2] the test system is comCDE locus. The test is described as follows: Luciferase reporter assay of comCDE locus activation. The note with it: PcomCDEluc reporter; for activity relative to each other / activity class of CSP derivatives: luminescence, 20 min, 37 °C. The test is classed as cell-based, S. sanguinis VMC66. In outline:
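Overnight VMC66 PcomCDEluc reporter culture diluted 1:10 and held 30 min at 37 °C, 5% CO2. 198 μL per well received 2 μL DMSO or serially diluted synthetic peptide. After 20 min at 37 °C, 5% CO2, luminescence was read on a plate reader. EC50 values were fitted from three independent experiments.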

Test [3] has as its system S. sanguinis. The experiment in a line: CSP-induced DNA transformation efficiency. Type of test: cell-based. The note with it: C+Y media. In outline: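 Cultures grown in THY or C+Y (a chemically defined medium with 2.2 g/L yeast extract) at 37 °C, 5% CO2. Diluted culture (500 μL) mixed with 113 nM CSP and 10 ng target DNA (linear knockout cassette or blank plasmid). Incubated a further 90 min, then plated on THY with selective antibiotic. Colonies counted after two days. Mean of three independent replicates with standard deviation.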

Consider `O=C(O)c1[nH]c(=O)[nH]c(=O)c1F` [5’-FOA, 5-Fluoroorotic acid], for which the “competence-coupled growth defect with toxicity reporter, WT” value in test [1] is listed as “could induce significant growth defect in WT S. sanguinis background”.

On to H-DLRGVPNPWGWIFG-OH, for which, in test [2] (Figure S1), the “potency of CSP analog lacking the C-terminal AA” value is given as “significantly less-potent”.

Turning to H-DLRGVPNPWGWIFGR-OH [15mer], in test [3], the “transformation efficiency, C+Y vs THY” value is “drop in transformation efficiency”. For the same molecule, the “activity relative to each other / activity class of CSP derivatives” value in test [2] is “similarly active”.

For H-FWDLRGVPNPWGWIFGR-OH [17mer], the “activity relative to each other / activity class of CSP derivatives” value in test [2] is “inactive”.

In the case of H-TFWDLRGVPNPWGWIFGR-OH [18mer], in test [2], the “activity relative to each other / activity class of CSP derivatives” value was “inactive”.

Take H-WDLRGVPNPWGWIFGR-OH [16mer]: the “activity relative to each other / activity class of CSP derivatives” value in test [2] is on record as “similarly active”.
